Assay results gathered from unrelated publications.
Each line is one published result; the experiments were not run side by side.
Target: Serine/threonine-protein kinase 32B (STK32B, Homo sapiens, UniProt Q9NY57)

Structure (SMILES) | assay | conditions | remaining binding [%]
O=C(c1ccc(Nc2ncc(Cl)c(-c3ccc(Cl)s3)n2)cc1)N1CCC(N2CCCC2)CC1 | binding, competition with immobilised ligand | 1 µM | 100
c1cnn2ncc(-c3ccnc(N4CCC45COC5)n3)c2c1 | binding | 1 µM | 93
CC1=C(C#N)[C@@H](c2ccc3[nH]nc(C)c3c2)C(C#N)=C(c2ccc(Cl)cc2)N1 | cell-free assay, competition with immobilised ligand | 1 µM | 100
CN(C)c1ncc(F)c(-c2cnn3ncccc23)n1 | binding | 1 µM | 100
CS(=O)(=O)N1CCCC(NC(=O)[C@H](CCC2CCCCC2)NC(=O)c2ccc(CNC(=O)c3cnc4ccccn34)cc2)C1 (stereo partly drawn) | cell-free assay, competition with immobilised ligand | 0.1 µM | 93
N[C@@H]1CCN(c2nccc(-c3cnn4ncccc34)n2)C1 | binding | 1 µM | 96
CO[C@@H](C)c1c(Nc2ccc([C@H](N(C)C(=O)C3CCS(=O)(=O)CC3)C(F)(F)F)cc2)cnc2cc(Cl)nn12 | cell-free assay, competition with immobilised ligand | 1 µM | 89
CN(C)c1nccc(-c2cnc3ncccn23)n1 | binding | 1 µM | 88
CNC(=O)[C@@H]1CC[C@@H](n2c(-c3ccc4cnccc4c3)nc3ccc(C(=O)NCc4cccc(C(N)=O)c4)cc32)C1 | binding, competition with immobilised ligand | 1 µM | 100
O=C(NCC1CCOCC1)c1n[nH]cc1NC(=O)c1c(F)cccc1F | binding, competition with immobilised ligand | 1 µM | 77
c1cncc(-c2cccc(Nc3nccc(NC4CCCCC4)n3)c2)c1 | binding, competition with immobilised ligand | 10 µM | 100
Cc1c(NC(=O)c2cc(C(N)=O)nc3cc(F)ccc23)c(C(F)(F)F)nn1Cc1ccc(C#N)cc1 | cell-free assay, competition with immobilised ligand | 1 µM | 100
O=C(c1ccc(Nc2nccc(-c3cc4ccccc4s3)n2)cc1)N1CCC(N2CCCC2)CC1 | binding, competition with immobilised ligand | 1 µM | 100
C[C@@H](c1ccc(-n2cnc3c(N)ncnc32)cc1)N1CCc2nn(C)c(Cc3ccccc3)c2C1=O | binding, competition with immobilised ligand | 0.1 µM | 99
COc1cnc(Nc2cccc(S(N)(=O)=O)c2)nc1N1CCN(c2ccccc2)CC1 | binding, competition with immobilised ligand | 1 µM | 100
C[C@@H]1CCN(c2nccc(-c3cnn4ncccc34)n2)C1 | binding | 1 µM | 89
CCN1CCN(Cc2ccc(C(=O)Nc3ccc(C)c(Oc4ccc5c(c4)CC(=O)N5)c3)cc2C(F)(F)F)CC1 | binding, competition with immobilised ligand | 1 µM | 92
O=C(NCCCC1CCCCC1)c1ccc(CNC(=O)c2cnn(-c3ccccc3)c2C(F)(F)F)cc1 | cell-free assay, competition with immobilised ligand | 0.1 µM | 100
CN(C)c1nccc(-c2cnn3ncccc23)n1 | binding | 1 µM | 100
C[C@H](c1cccc(C#N)c1)n1cc(Cl)cc(C(N)=O)c1=N | cell-free assay, competition with immobilised ligand | 1 µM | 100
O=C(c1ccc(Nc2ncc(Cl)c(-c3cc4ccccc4s3)n2)cc1)N1CCC(N2CCCC2)CC1 | binding, competition with immobilised ligand | 1 µM | 100
